Measurements reported in ChEMBL document CHEMBL3797143, “Novel S1P1 receptor agonists - Part 5: From amino-to alkoxy-pyridines” (Eur J Med Chem, 2016).
pEC50: −log10 of the molar value. Calls of active or inactive are those of the source. The calls are words filed in the database; no cut-off is given here.

Experiments:
[1] = test system: Rattus norvegicus; assay: Time duration of maximum lymphocyte count reduction in Wistar rat at 10 mg/kg administered via oral gavage; assay type: functional
Summary of the method: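 Duration of action is the latest sampling time at which maximal lymphocyte-count reduction was still seen. Male Wistar rats received 10 mg/kg orally, and blood lymphocytes were counted before dosing and at 3, 6 and 24 h (later times in some cases). Mean of 6-8 animals.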

[2] = Half life in Wistar rat at 10 mg/kg administered via oral gavage by LC-MS/MS analysis; assay type: ADME, organism-based; settings: in vivo
Summary of the method: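 Oral half-life was calculated from plasma concentrations measured in the lymphocyte-count study, in which male Wistar rats received 10 mg/kg orally. Plasma was prepared from EDTA blood by centrifugation at 3000 g for 10 min at 4 °C.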

[3] = Phototoxicity in Balb/c mouse 3T3 clone A31 cells assessed as AUC of UV spectra between 310 and 350 nm normalized to compound concentration at 0.05 to 100 uM preincubated for 1 hr followed by UVA irradiation measured after 24 hrs by neutral red uptake assay relative to control; assay type: functional
[4] = Phototoxicity in Balb/c mouse 3T3 clone A31 cells assessed as inhibition of cell viability measured as photo irritancy factor at 0.05 to 100 uM preincubated for 1 hr followed by UVA irradiation measured after 24 hrs by neutral red uptake assay relative to control; assay type: functional
[5] = target: Sphingosine 1-phosphate receptor 1 (Homo sapiens, UniProt P21453); assay: Agonist activity at human recombinant S1PR1 expressed in CHO cell membranes incubated for 30 mins by [35S]GTPgammaS binding assay in presence of GDP; assay type: functional
Sequence of Sphingosine 1-phosphate receptor 1 (P21453 whole entry): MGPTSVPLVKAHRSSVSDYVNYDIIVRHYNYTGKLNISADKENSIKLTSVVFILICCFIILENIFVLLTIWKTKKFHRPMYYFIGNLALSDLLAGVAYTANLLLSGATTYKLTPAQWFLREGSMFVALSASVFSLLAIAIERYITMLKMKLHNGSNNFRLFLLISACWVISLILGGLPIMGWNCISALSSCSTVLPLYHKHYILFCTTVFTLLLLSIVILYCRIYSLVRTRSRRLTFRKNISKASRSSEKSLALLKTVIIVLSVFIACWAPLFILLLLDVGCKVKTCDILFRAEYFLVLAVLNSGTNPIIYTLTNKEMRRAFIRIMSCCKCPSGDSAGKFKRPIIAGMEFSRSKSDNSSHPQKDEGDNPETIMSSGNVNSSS
Summary of the method: (§1)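 Membranes from CHO cells expressing recombinant human S1P1 or S1P3. Compounds were preincubated with membranes for 30 min at room temperature. Reaction stopped by filtration, membrane-bound 35S-GTPγS counted. Geometric mean of ≥3 independent runs.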

[6] = target: Sphingosine 1-phosphate receptor 3 (Homo sapiens, UniProt Q99500); assay: Agonist activity at human recombinant S1PR3 expressed in CHO cell membranes incubated for 30 mins by [35S]GTPgammaS binding assay in presence of GDP; assay type: functional; summary of the method: as §1
Sequence of Sphingosine 1-phosphate receptor 3 (Q99500 whole entry): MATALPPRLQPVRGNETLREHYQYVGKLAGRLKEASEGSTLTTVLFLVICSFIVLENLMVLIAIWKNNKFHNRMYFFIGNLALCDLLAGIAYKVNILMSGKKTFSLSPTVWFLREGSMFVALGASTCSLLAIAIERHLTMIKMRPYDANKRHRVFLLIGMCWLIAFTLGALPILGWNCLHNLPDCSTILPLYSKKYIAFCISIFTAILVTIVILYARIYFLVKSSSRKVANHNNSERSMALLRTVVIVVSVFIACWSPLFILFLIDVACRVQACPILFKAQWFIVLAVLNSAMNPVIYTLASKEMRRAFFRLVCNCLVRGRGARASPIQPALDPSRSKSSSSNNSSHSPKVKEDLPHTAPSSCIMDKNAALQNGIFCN

[7] = test system: Rattus norvegicus; assay: Decrease in peripheral blood lymphocyte count in Wistar rat at 10 mg/kg administered via oral gavage measured after 3 hrs; assay type: functional; set-up: scale not given: the % may be the effect or the level left
Summary of the method: (§2)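 Male Wistar rats (RccHan:WIST) were given 10 mg/kg orally by gavage in vehicle containing 5% DMSO. Blood drawn by sublingual vein puncture under isoflurane before dosing and at the listed times after dosing. Lymphocytes counted on a haematology analyser. Results are % change from baseline, mean of 6-8 animals.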

[8] = test system: Rattus norvegicus; assay: Decrease in peripheral blood lymphocyte count in Wistar rat at 10 mg/kg administered via oral gavage measured after 6 hrs; assay type: functional; set-up: scale not given: the % may be the effect or the level left; summary of the method: as §2
[9] = test system: Rattus norvegicus; assay: Decrease in peripheral blood lymphocyte count in Wistar rat at 10 mg/kg administered via oral gavage measured after 24 hrs; assay type: functional; set-up: scale not given: the % may be the effect or the level left; summary of the method: as §2
[10] = Plasma concentration in Wistar rat at 10 mg/kg administered via oral gavage measured after 3 hrs by LC-MS/MS analysis; assay type: ADME, organism-based
Summary of the method: (§3)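 Male Wistar rats received 10 mg/kg orally by gavage. Blood was drawn at the listed times into EDTA tubes, and plasma was prepared by centrifugation at 3000 g for 10 min at 4 °C. Limit of quantification 3 nM.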

[11] = Plasma concentration in Wistar rat at 10 mg/kg administered via oral gavage measured after 6 hrs by LC-MS/MS analysis; assay type: ADME, organism-based; summary of the method: as §3
[12] = Plasma concentration in Wistar rat at 10 mg/kg administered via oral gavage measured after 24 hrs by LC-MS/MS analysis; assay type: ADME, organism-based; summary of the method: as §3
[13] = test system: Rattus norvegicus; assay: Decrease in peripheral blood lymphocyte count in Wistar rat at 10 mg/kg administered via oral gavage measured after 96 hrs; assay type: functional; set-up: scale not given: the % may be the effect or the level left; summary of the method: as §2
[14] = test system: Rattus norvegicus; assay: Decrease in peripheral blood lymphocyte count in Wistar rat at 10 mg/kg administered via oral gavage measured after 144 hrs; assay type: functional; set-up: scale not given: the % may be the effect or the level left; summary of the method: as §2
[15] = test system: Rattus norvegicus; assay: Decrease in peripheral blood lymphocyte count in Wistar rat at 10 mg/kg administered via oral gavage measured after 72 hrs; assay type: functional; set-up: scale not given: the % may be the effect or the level left; summary of the method: as §2
[16] = Plasma concentration in Wistar rat at 10 mg/kg administered via oral gavage measured after 72 hrs by LC-MS/MS analysis; assay type: ADME, organism-based; summary of the method: as §3

half-life [2]	pEC50 [5]	pEC50 [6]	concentration at 3 h [10]	concentration at 6 h [11]	concentration at 24 h [12]	concentration at 72 h [16]	Structure (SMILES)	Time [1]	Ratio [3]	Ratio [4]	Activity [7]	Activity [8]	Activity [9]	Activity [13]	Activity [14]	Activity [15]
6 h	8.85	6.04	690 nM	500 nM	61 nM	–	CCc1cc(-c2noc(-c3ccc(C4CCCC4)c(OC)n3)n2)cc(C)c1OC[C@@H](O)CNC(=O)CO	6 h	0.17	6.5	70%	78%	23%	–	–	–
5 h	8.35	5.82	1790 nM	1300 nM	100 nM	–	CCc1cc(-c2noc(-c3cc(C4CCCC4)cc(OC)n3)n2)cc(C)c1OC[C@@H](O)CNC(=O)CO	6 h	0.09	2.1	63%	75%	-2%	–	–	–
–	9.70	7.02	–	–	–	–	CCc1cc(-c2noc(-c3cc(C)nc(OC(C)C)c3)n2)cc(C)c1OC[C@@H](O)CNC(=O)CO	96 h	–	–	66%	67%	74%	70%	28%	–
–	9.52	6.96	–	–	–	–	CCc1cc(-c2noc(-c3cc(C)nc(OC4CCC4)c3)n2)cc(C)c1OC[C@@H](O)CNC(=O)CO	96 h	–	–	66%	62%	72%	62%	21%	–
4 h	9.22	6.68	2520 nM	2020 nM	71 nM	–	CCc1cc(-c2noc(-c3cc(OC)c(C4CCCC4)cn3)n2)cc(C)c1OC[C@@H](O)CNC(=O)CO	6 h	0.02	2.1	79%	86%	60%	–	–	–
–	7.68	7.42	–	–	–	–	CCc1cc(-c2noc(-c3cnc(C)c(OC4CCCC4)c3)n2)cc(C)c1OC[C@@H](O)CNC(=O)CO	–	–	–	–	–	–	–	–	–
–	8.96	7.26	–	–	–	–	CCc1cc(-c2nc(-c3cc(C)c(OC[C@@H](O)CNC(=O)CO)c(CC)c3)no2)cc(OC2CCC2)n1	168 h	–	–	72%	75%	79%	–	–	–
–	8.82	7.77	–	–	–	–	CCc1cc(-c2noc(-c3cnc(OC)c(C4CCCC4)c3)n2)cc(C)c1OC[C@@H](O)CNC(=O)CO	–	–	–	–	–	–	–	–	–
4 h	9.00	6.03	1610 nM	890 nM	39 nM	–	CCc1cc(-c2noc(-c3cc(C)cc(OC4CCCC4)n3)n2)cc(C)c1OC[C@@H](O)CNC(=O)CO	6 h	0.1	2	51%	58%	-18%	–	–	–
–	9.15	6.10	–	–	–	–	CCc1cc(-c2noc(-c3cc(OC)cc(C4CCCC4)n3)n2)cc(C)c1OC[C@@H](O)CNC(=O)CO	6 h	0	2.4	58%	61%	30%	–	–	–
11 h	9.52	7.15	2390 nM	2950 nM	970 nM	–	CCc1cc(-c2noc(-c3cnc(C4CCCC4)c(OC)c3)n2)cc(C)c1OC[C@@H](O)CNC(=O)CO	24 h	0.15	7.6	73%	82%	84%	–	–	–
–	8.14	6.16	–	–	–	–	CCc1cc(-c2noc(-c3cc(OC)nc(C4CCCCC4)c3)n2)cc(C)c1OC[C@@H](O)CNC(=O)CO	24 h	–	–	58%	58%	72%	33%	–	–
< 3 h	7.96	5.85	1560 nM	510 nM	< 9 nM	–	CCc1cc(-c2noc(-c3cc(OC4CCCC4)cc(C)n3)n2)cc(C)c1OC[C@@H](O)CNC(=O)CO	<3 h	0	1.3	50%	36%	-33%	–	–	–
16 h	9.15	6.85	1140 nM	960 nM	510 nM	–	CCc1cc(-c2noc(-c3cnc(OC4CCCC4)c(C)c3)n2)cc(C)c1OC[C@@H](O)CNC(=O)CO	24 h	0.02	1.4	76%	85%	85%	–	–	–
–	8.96	7.30	–	–	–	–	CCc1cc(-c2nc(-c3cc(C)c(OC[C@@H](O)CNC(=O)CO)c(CC)c3)no2)cc(OC2CCCC2)n1	24 h	–	–	64%	71%	76%	Active	–	–
–	9.52	7.66	–	–	–	–	CCc1cc(-c2noc(-c3cc(OC)nc(C4CCC4)c3)n2)cc(C)c1OC[C@@H](O)CNC(=O)CO	24 h	–	–	56%	61%	61%	–	–	Active

Further lines, the molecule ahead of its results:

Structure (SMILES)	half-life [2]	pEC50 [5]	pEC50 [6]	concentration at 3 h [10]	concentration at 6 h [11]	concentration at 24 h [12]	concentration at 72 h [16]	Time [1]	Ratio [3]	Ratio [4]	Activity [7]	Activity [8]	Activity [9]	Activity [13]	Activity [14]	Activity [15]
CCc1cc(-c2noc(-c3cc(C(CC)CC)cc(OC)n3)n2)cc(C)c1OC[C@@H](O)CNC(=O)CO	4 h	8.96	6.74	410 nM	240 nM	12 nM	–	<3 h	–	–	57%	50%	-10%	–	–	–
CCc1cc(-c2nnc(-c3cc(C)nc(N(CC)CC)c3)o2)cc(C)c1OC[C@@H](O)CNC(=O)CO	–	–	–	–	–	–	–	–	–	>200	–	–	–	–	–	–
CCc1cc(-c2noc(-c3cc(OC)cc(C(CC)CC)n3)n2)cc(C)c1OC[C@@H](O)CNC(=O)CO	–	8.92	6.28	–	–	–	–	–	–	–	–	–	–	–	–	–
CCc1cc(-c2nc(-c3cc(C)c(CCC(=O)NCCO)c(CC)c3)no2)cnc1N(C)C(C)C	–	–	–	–	–	–	–	–	–	>200	–	–	–	–	–	–
CCc1cc(-c2nc(-c3cc(C)c(OC[C@@H](O)CO)c(CC)c3)no2)cnc1CC(C)C	–	–	–	–	–	–	–	–	–	1.6	–	–	–	–	–	–
CCc1cc(-c2noc(-c3cc(C)nc(N(CC)CC)c3)n2)cc(C)c1OC[C@@H](O)CNC(=O)CO	–	–	–	–	–	–	–	72 h	–	–	–	–	70%	–	–	62%
CCc1cc(-c2noc(-c3cc(OC)cc(CC(C)C)n3)n2)cc(C)c1OC[C@@H](O)CNC(=O)CO	–	8.82	5.85	–	–	–	–	6 h	–	–	58%	66%	23%	–	–	–
CCc1cc(-c2noc(-c3cc(OC)nc(C(CC)CC)c3)n2)cc(C)c1OC[C@@H](O)CNC(=O)CO	9 h	9.40	7.02	750 nM	470 nM	46 nM	< 3 nM	6 h	0.05	0.9	59%	59%	36%	–	–	Active
CCc1cc(-c2noc(-c3cc(OC)nc(-c4ccccc4)c3)n2)cc(C)c1OC[C@@H](O)CNC(=O)CO	–	7.55	5.80	–	–	–	–	–	–	–	–	–	–	–	–	–
CCc1cc(-c2nnc(-c3cc(C)nc(CC(C)C)c3)o2)cc(C)c1OC[C@@H](O)CNC(=O)CO	–	–	–	–	–	–	–	–	–	1.1	–	–	–	–	–	–
CCc1cc(-c2noc(-c3cc(C)nc(C(CC)CC)c3)n2)cc(C)c1OC[C@@H](O)CNC(=O)CO	–	–	–	–	–	–	–	–	–	1.7	–	–	–	–	–	–
